{"source": "ChEMBL document CHEMBL1142422", "about": "“Affinity purification and characterization of a key enzyme responsible for circadian rhythmic control of nyctinasty in Lespedeza cuneata L” (Bioorg Med Chem, 2008)", "key": {"[1]": {"assay": "Binding affinity to leaf opening factor beta-glucosidase relative to potassium lespedezate", "design": "unit not given here", "method_in_brief": "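Purified LOFG was added to 25 mM acetate pH 4.5 containing 1 mM of each substrate analog, preincubated at 37 °C. The mixture was incubated 2 h at 37 °C, then stopped with 0.1 M Tris-HCl pH 9.0, bringing the pH to 8.0. The released aglycon was quantified by RP-HPLC, and activity was expressed relative to potassium lespedezate.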"}, "[2]": {"assay": "Inhibition of Aspergillus niger beta-glucosidase in acetate buffer at pH 6.0"}, "[3]": {"assay": "Inhibition of Aspergillus niger beta-glucosidase in acetate buffer at pH 5.5", "method_in_brief": "(§1)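 Aspergillus niger β-glucosidase was preincubated with inhibitor for 15 min at 37 °C before the p-nitrophenyl glucoside was added. Buffers were 25 mM acetate at pH 4.5–5.5 and 25 mM Bis-Tris at pH 6.0. The reaction was stopped with 0.5 M Na2CO3, and released p-nitrophenol was read at 405 nm. Ki was derived from Lineweaver–Burk plots.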"}, "Prunus dulcis": {"tested_on": "Prunus dulcis", "assay": "Inhibition of Almond beta-glucosidase in acetate buffer at pH 5.0 at 1 mM", "method_in_brief": "(§2)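 Commercial glycosidases were preincubated with varied inhibitor amounts for 15 min at 37 °C in 50 mM acetate buffer: pH 5.0 for the β-glucosidases and β-galactosidase, pH 6.8 for α-glucosidase. The matching p-nitrophenyl glycoside was then added, and the reaction was stopped with 0.5 M Na2CO3. p-Nitrophenol was read at 405 nm. Ki came from Lineweaver–Burk plots, and percent inhibition was also scored at 1 mM inhibitor.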"}, "[4]": {"molecular_target": "T1, Beta-galactosidase (Aspergillus oryzae) (UniProt Q2U7N3)", "T1 sequence (whole entry)": "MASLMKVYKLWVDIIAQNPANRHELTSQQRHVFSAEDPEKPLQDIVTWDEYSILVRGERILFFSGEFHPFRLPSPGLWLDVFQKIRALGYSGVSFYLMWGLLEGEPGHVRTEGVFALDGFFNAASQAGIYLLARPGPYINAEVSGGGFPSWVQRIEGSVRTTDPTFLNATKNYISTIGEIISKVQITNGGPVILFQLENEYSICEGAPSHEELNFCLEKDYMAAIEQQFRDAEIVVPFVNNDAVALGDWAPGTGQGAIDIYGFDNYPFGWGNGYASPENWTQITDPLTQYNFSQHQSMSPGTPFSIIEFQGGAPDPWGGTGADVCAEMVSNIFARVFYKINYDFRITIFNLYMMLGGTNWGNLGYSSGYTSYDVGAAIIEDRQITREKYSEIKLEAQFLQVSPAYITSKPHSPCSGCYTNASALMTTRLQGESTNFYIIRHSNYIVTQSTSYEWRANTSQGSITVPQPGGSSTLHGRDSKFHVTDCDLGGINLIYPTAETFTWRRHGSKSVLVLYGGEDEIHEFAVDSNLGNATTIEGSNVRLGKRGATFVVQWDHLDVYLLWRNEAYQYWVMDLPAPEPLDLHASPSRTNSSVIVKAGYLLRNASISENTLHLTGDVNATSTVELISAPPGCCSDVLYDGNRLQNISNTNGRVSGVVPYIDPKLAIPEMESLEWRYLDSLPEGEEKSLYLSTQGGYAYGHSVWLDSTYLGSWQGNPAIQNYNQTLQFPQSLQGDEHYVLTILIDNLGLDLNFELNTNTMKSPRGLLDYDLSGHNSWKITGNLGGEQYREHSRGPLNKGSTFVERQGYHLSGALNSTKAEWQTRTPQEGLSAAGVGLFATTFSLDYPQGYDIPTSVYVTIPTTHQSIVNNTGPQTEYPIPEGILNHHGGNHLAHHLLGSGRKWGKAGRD", "assay": "Inhibition of Aspergillus oryzae beta-galactosidase in acetate buffer at pH 5.0 at 1 mM", "method_in_brief": "as §2"}, "[5]": {"tested_on": "Geobacillus stearothermophilus", "assay": "Inhibition of Bacillus stearothermophilus alpha-glucosidase in acetate buffer at pH 6.8 at 1 mM", "method_in_brief": "as §2"}, "[6]": {"assay": "Inhibition of Aspergillus niger beta-glucosidase in acetate buffer at pH 4.5", "method_in_brief": "as §1"}, "[7]": {"assay": "Inhibition of Aspergillus niger beta-glucosidase in acetate buffer at pH 5.0", "method_in_brief": "as §2"}, "[8]": {"assay": "Activity of leaf opening factor beta-glucosidase at pH 4.5", "method_in_brief": "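Purified leaf-opening factor β-glucosidase (LOFG) from L. cuneata leaves, assayed in 25 mM acetate pH 4.5 with potassium lespedezate at four substrate levels. The semicarbazone of the released α-keto acid was trapped with 1 mM semicarbazide and quantified by RP-HPLC after 2 h at 37 °C. Km was taken from a Lineweaver–Burk plot.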"}}, "note": "Activity calls are given as the source filed them. The rule behind the calls is not given here.", "data": [{"smiles": "O=C(O)/C(=C/c1ccc(O)cc1)O[C@@H]1O[C@H](CO)[C@H](O)[C@H](O)[C@H]1O", "values": [{"measurement": "Activity", "setting": "[1]", "result": 0}]}, {"smiles": "O=C(O)/C(=C/c1ccc(O)cc1)O[C@@H]1O[C@H](CO)[C@@H](O)[C@H](O)[C@H]1O", "values": [{"measurement": "Activity", "setting": "[1]", "result": 0}]}, {"smiles": "OC/C(=C\\c1ccc(O)cc1)N[C@@H]1O[C@H](CO)[C@@H](O)[C@H](O)[C@H]1O", "values": [{"measurement": "Activity", "setting": "[1]", "result": 113}]}, {"smiles": "O=C(O)C(Cc1ccc(O)cc1)O[C@@H]1O[C@H](CO)[C@@H](O)[C@H](O)[C@H]1O", "note": "(stereo partly drawn)", "values": [{"measurement": "Activity", "setting": "[1]", "result": 26}]}, {"smiles": "OCC(=Nc1ccc(O)cc1)N[C@@H]1O[C@H](CO)[C@@H](O)[C@H](O)[C@H]1O", "values": [{"measurement": "Ki", "setting": "[2]", "result": 4.12, "unit": "µM"}, {"measurement": "Ki", "setting": "[3]", "result": 1.33, "unit": "µM"}, {"measurement": "inhibition", "setting": "Prunus dulcis", "result": "< 90", "unit": "%"}, {"measurement": "Activity", "setting": "[4]", "result": "inactive"}, {"measurement": "Activity", "setting": "[5]", "result": "inactive"}, {"measurement": "Ki", "setting": "[6]", "result": 3.5, "unit": "µM"}, {"measurement": "Ki", "setting": "[7]", "result": 1.3, "unit": "µM"}]}, {"smiles": "O=C(O)/C(=C\\c1ccc(O)cc1)O[C@@H]1O[C@H](CO)[C@@H](O)[C@H](O)[C@H]1O", "values": [{"measurement": "Km", "setting": "[8]", "result": 548, "unit": "µM"}]}, {"smiles": "O=C(O)/C(=C\\c1ccc(O)cc1)O[C@@H]1O[C@H](CO)[C@H](O)[C@H](O)[C@H]1O", "values": [{"measurement": "Activity", "setting": "[1]", "result": 0}]}]}
